Source: PubChem
DNA FID counter: compounds displacing fluorescent DNA intercalator, primary screen, artefact control for HCV NS3 helicase inhibitor project, biochemical, FID fluorescence; DNA fluorescent intercalator displacement; inhibition, % at 7.9 µM; hit rate 0.17% among 290,000; AID 1845, 2009; in the data active means inhibition above about 37%;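 further: 0% = vehicle and 100% = reference compound; higher means more ethidium bromide displaced from hairpin DNA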
VIM-2 inhibitor: VIM-2 metallo-beta-lactamase inhibitors, primary screen, biochemical, epi-absorbance readout, Pseudomonas aeruginosa enzyme; purified VIM-2, nitrocefin hydrolysis, epi-absorbance fluorescence; inhibition, % at 5.6 µM; hit rate 0.89% among 290,000; AID 1527, 2009;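 active means inhibition above the mean of all tested compounds plus 3 SD, cutoff set per screening run, cut at about 7.5% in these data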;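 further: red hydrolysis product quenches plate fluorescence so inhibitors raise well fluorescence; 0% = enzyme with DMSO and 100% = DMSO without enzyme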
IMP-1 inh-1: IMP-1 metallo-beta-lactamase inhibitors, primary screen, biochemical, epi-absorbance readout, Pseudomonas aeruginosa enzyme; hit rate 0.45% among 290,000; inhibition, % at 5.6 µM; purified IMP-1, nitrocefin hydrolysis, epi-absorbance fluorescence; metallo-beta-lactamase IMP-1 (Pseudomonas aeruginosa); AID 1556, 2009;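 active means inhibition above the mean plus 3 SD of all compounds in the same screening run, cut at about 4.5% in these data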;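 further: 0% = IMP-1 with DMSO and 100% = DMSO wells lacking enzyme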
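System: purified IMP-1; amount: IMP-1 0.2 nM before substrate addition; compound: single dose, 5.6 µM; times: 25 °C, 15 min preincubation, 25 min reaction; signal: Epi-absorbance via hydrolysed-nitrocefin quenching of white-plate fluorescence, 480/530 nm, EDTA stop; benchmarks: DMSO with and without IMP-1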
NS3 helicase inh: inhibitors of HCV NS3 helicase, primary screen, biochemical, Cy5 molecular beacon fluorescence; hit rate 0.56% among 290,000; inhibition, % at 10.9 µM; Hepatitis C virus NS3 helicase; NS3 helicase DNA unwinding;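 active means inhibition above the mean of all tested compounds plus 3 SD, set per campaign, cut at about 35% in these data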;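 further: 0% = DMSO wells and 100% = thioflavine S control wells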
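System: HCV NS3 helicase fragment; control set: DMSO and thioflavine S; technique: Cy5 fluorescence at 0 and 60 min, beacon hairpin quenching; reagent: beacon DNA duplex substrate plus ATP; replicates: singlicate; schedule: 1 h reaction at 25 °C, ATP-initiated; medium: MOPS buffer pH 6.5 with MgCl2, DTT, Tween20, BSA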
IMP-1 inh-2: IMP-1 metallo-beta-lactamase inhibitors, confirmation, selectivity assay for selective VIM-2 inhibitor project, biochemical, epi-absorbance readout, triplicate | shares compounds with VIM-2 inhibitor | inhibition, % at 5.6 µM | purified IMP-1, nitrocefin hydrolysis, epi-absorbance fluorescence | 1,300 tested, under 10 active; call rule not given here;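 further: 0% = enzyme with vehicle and 100% = vehicle without enzyme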
VIM-2 FRET ctr: VIM-2 inhibitors in FRET format, confirmation, artefact control for selective VIM-2 inhibitor project, biochemical, epi-absorbance artifact exclusion. shares compounds with VIM-2 inhibitor. hit rate 23% among 1,300. inhibition, % at 5.6 µM. purified VIM-2, CCF2 FRET substrate hydrolysis;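 active means inhibition above the mean of all tested compounds plus 3 SD, cut at about 19% in these data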;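 further: 0% = VIM-2 plus DMSO and 100% = no enzyme wells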
TEM-1 counter: TEM-1 serine beta-lactamase inhibitors, counter-screen for VIM-2 inhibitor project, biochemical, epi-absorbance, HTS; Purified TEM-1, nitrocefin hydrolysis, epi-absorbance fluorescence; shares compounds with VIM-2 inhibitor; inhibition, % at 5.6 µM; hit rate 3% among 1,300;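 active means inhibition above that campaign's mean inhibition plus 3 SD, cut at about 0.46% in these data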;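 further: 0% = TEM-1 with DMSO and 100% = TEM-1 with 100 µM potassium clavulanate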
Target sequence (P62593 whole entry, looked up): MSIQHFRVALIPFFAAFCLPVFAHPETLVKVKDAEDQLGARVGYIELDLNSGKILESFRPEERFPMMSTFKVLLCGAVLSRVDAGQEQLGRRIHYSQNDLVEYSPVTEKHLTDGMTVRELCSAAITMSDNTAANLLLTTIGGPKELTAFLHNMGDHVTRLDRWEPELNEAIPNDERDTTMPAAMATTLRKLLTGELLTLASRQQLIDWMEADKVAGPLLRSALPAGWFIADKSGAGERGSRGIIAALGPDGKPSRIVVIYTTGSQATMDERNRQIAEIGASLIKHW
VIM-2 confirm 2: VIM-2 metallo-beta-lactamase inhibitors, confirmation, biochemical, epi-absorbance, hits shared with IMP-1 screen; shares compounds with VIM-2 inhibitor; purified VIM-2, nitrocefin hydrolysis; inhibition, % at 5.6 µM; hit rate 96% among 1,300; AID 2187, 2009;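 active means inhibition of the VIM-2 beta-lactamase enzyme above about 11% from the earlier first-round screen, limit read from the data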;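 further: 0% = VIM-2 with DMSO and 100% = buffer wells without enzyme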
Starred values were filed as active, the others as inactive; nt = not tested or not shown. An excerpt weighted towards active compounds, which were near 1.9% of everything screened.

SMILES	DNA FID counter	VIM-2 inhibitor	IMP-1 inh-1	NS3 helicase inh	IMP-1 inh-2	VIM-2 FRET ctr	TEM-1 counter	VIM-2 confirm 2
CCOC(=O)c1cnc(-n2nc(C)cc2C)nc1NCCO	-7	1	-2	1	nt	nt	nt	nt
O=C(NN1C(=O)C2CC=C(Cl)CC2C1=O)c1ccncc1 (configuration not stated)	-2	-1	0	8	nt	nt	nt	nt
C=C1CSc2nc(=O)c3c4c(sc3n21)CCCC4	-10	14*	-2	1	-3	-1	-7	33*
Cn1c2ccccc2c2nnc(SCCN3CCOCC3)nc21	-10	17*	-2	0	-3	0	-9	23*
CCOc1ccccc1NC(=O)c1cc(SC)ccc1Cl	-18	2	-2	-6	nt	nt	nt	nt
CCOc1cccc(C2/C(=C(/O)c3ccc4c(c3)CC(C)O4)C(=O)C(=O)N2Cc2ccncc2)c1 (configuration not stated)	-71	2	-6	7	nt	nt	nt	nt
CC1(C)Cc2c(c(-c3ccco3)nc3sc4c(NCCN5CCOCC5)ncnc4c23)CO1	-25	-3	1	23	nt	nt	nt	nt
Cc1ccc(/C=c2\sc3nc(-c4cccnc4)nn3c2=O)cc1	-27	56*	-3	13	-2	65*	-5	60*
COc1ccc(CCn2nc(C)c([N+](=O)[O-])c2C)cc1	-7	0	-2	3	nt	nt	nt	nt
CN(CCC#N)C(=O)c1cc2c(Cl)nc3ccccc3c2s1	-7	20*	-2	-4	-4	7	-6	25*
CNC(=O)CSc1nnc(NC(=O)C2CC(=O)N(c3ccccc3OC)C2)s1 (configuration not stated)	-15	33*	-3	9	-4	-1	-4	0
Cc1c(OCC(=O)C(C)(C)C)ccc2c3c(c(=O)oc12)CCCC3	-14	5	-4	-2	nt	nt	nt	nt
CC(=O)N1CCN(S(=O)(=O)c2ccc(C)cc2)C1c1ccc(N(C)C)cc1 (configuration not stated)	-12	31*	-3	1	-3	51*	-4	37*
CCNc1oc(/C=C/c2ccc(OCC)cc2)nc1C#N	-19	2	1	-6	nt	nt	nt	nt
CCOc1ccc(-n2nnnc2SCC(=O)NNC(=O)c2ccco2)cc1	-6	-6	-3	-8	nt	nt	nt	nt
CCOc1ccc(C(=O)Nc2ccc(N3CCN(C)CC3)cc2)cc1[N+](=O)[O-]	24	30*	-3	7	-2	-3	-7	58*
CCn1c2ccccc2c2nnc(SCCN3CCCCC3)nc21	3	19*	-4	1	-1	2	-1	22*
Cc1c(CCO)c(=O)n2c([nH]c3ccccc32)c1C#N	-2	21*	-2	1	-2	-4	-5	30*
CCOC(=O)c1cnc(-n2nc(C)cc2C)nc1NCc1ccccc1	-18	36*	-4	4	-5	-38	-5	50*
N#C/C(=C\c1cccnc1)C(=O)Nc1ccc(S(N)(=O)=O)cc1	-2	-2	-3	5	nt	nt	nt	nt
CCOC(=O)CSc1ccc2nnc(-c3cccs3)n2n1	-10	7	-5	3	nt	nt	nt	nt
O=C(COc1ccc2c3c(c(=O)oc2c1)CCC3)NCC1CCC(C(=O)O)CC1 (configuration not stated)	-38	7	0	7	nt	nt	nt	nt
CCSc1ccc2nnc(-c3cccs3)n2n1	-6	17*	-2	-11	-3	-3	-8	28*
COc1ccc(CCn2c(=N)c(C(=O)NCC3CCCO3)cc3c(=O)n4ccccc4nc32)cc1OC (configuration not stated)	14	14*	-2	4	-2	-1	-5	21*
Cc1ccc2nc3c(c(C(=O)O)c2c1)CCC3	2	-1	-1	-6	nt	nt	nt	nt
SMILES	DNA FID counter	VIM-2 inhibitor	IMP-1 inh-1	NS3 helicase inh	IMP-1 inh-2	VIM-2 FRET ctr	TEM-1 counter	VIM-2 confirm 2
COc1ccc(Nc2nc(N3CCN(C)CC3)nc3ccccc23)c(OC)c1	46*	16*	-1	17	-3	0	-7	28*
Cc1cc(-c2ccccc2)nc2cc(C(=O)NCCCn3ccnc3)nn12	1	17*	-1	6	-2	-9	-5	28*
COc1cc(OC)c2nc(C)c3c(c2c1)N(c1ccc(O)cc1)CC3	-6	57*	-1	-1	-4	-31	-6	69*
O=C(CCc1ccncc1)NC1CCCc2c1cnn2-c1cc(F)cc(F)c1 (configuration not stated)	-6	1	0	15	nt	nt	nt	nt
Cc1ccc2oc(=O)c3cc(C(=O)N4CCN(C)CC4)sc3c2c1	6	13*	-1	5	-4	4	-9	20*
Cn1c2ccccc2c(=O)c2ccc(C#CC3(N)CCCCC3)cc21	20	28*	-3	-81	-3	0	-10	39*
Fc1ccccc1N1CCN(C2CCCN(Cc3ccccc3C(F)(F)F)C2)CC1 (configuration not stated)	-2	-2	-2	-22	nt	nt	nt	nt
CCOC(=O)c1c(NC(=O)Cc2ccccc2)sc2c1CC(C)(C)NC2(C)C	24	-1	-3	-71	nt	nt	nt	nt
CCC(CO)Nc1ccc(-c2n[nH]c(=O)c3ccccc23)cc1[N+](=O)[O-] (configuration not stated)	-14	22*	-2	-10	-4	-4	-8	32*
CC1(C)CN2C(=O)c3ccccc3C2(C)S1 (configuration not stated)	-1	-3	-2	-4	nt	nt	nt	nt
Cc1ccc(N(C)S(=O)(=O)c2csc(C(N)=O)c2)cc1C	-4	0	-2	1	nt	nt	nt	nt
O=C(CSc1nc2scc(-c3ccccc3)c2c(=O)[nH]1)N1CCOCC1	-47	-3	-1	0	nt	nt	nt	nt
COc1ccc(CCN2CC(C(=O)N(C)CC(=O)Nc3cccc(F)c3)CC2=O)cc1OC (configuration not stated)	-30	0	-1	-6	nt	nt	nt	nt
Nc1ccc(S(=O)(=O)Nc2ccc(C(=O)c3ccccc3)cc2)cc1	-1	1	0	-5	nt	nt	nt	nt
Cc1ccc(NC(=O)CC(NCC2CCCO2)C(=O)O)cc1C (configuration not stated)	-1	-3	-5	21	nt	nt	nt	nt
COC(=O)Nc1ccc2c(c1)N(C(=O)CCN1CCN3CCCC3C1)c1ccccc1CC2 (configuration not stated)	8	-2	-2	-5	nt	nt	nt	nt
c1ccc(N2CCN(c3nc(-c4ccccn4)nc4ccccc34)CC2)cc1	-19	42*	-5	-53	-4	-47	-5	64*
Cc1sc2ncnc(NCC(O)c3ccccc3)c2c1C (configuration not stated)	-26	5	1	6	nt	nt	nt	nt
CCSc1nnc2ccc(-c3ccc(OC)c(OC)c3)nn12	-20	31*	-4	7	-4	1	-8	44*
